Converted amounts (≈) assume the structure as drawn.
Legend:
bacterial membranes = assay: SYTOX uptake assay; assay type: cell-based; details: SYTOX fluorescence; positive control 12,3,2,3,12
Method in brief: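 All synthetic test compounds were run in a SYTOX uptake assay for membrane damage in S. aureus cells. Uptake was scored qualitatively as positive or negative.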

S. aureus = assay: minimum inhibitory concentration; assay type: cell-based, Staphylococcus aureus
Method in brief: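 Each synthetic test compound was tested against S. aureus SH1000, with USA300 and ATCC33591 as additional strains. MIC was read in both iron-rich medium (IRM) and iron-depleted medium (IDM), and values are given in μM. Vancomycin was the positive control run in parallel.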

## CCC(=O)[C@H](C)C[C@@H](C)C[C@H](C)CC[C@@H](O)C[C@@H](O)[C@@H](CC(C)C)[C@@H](O)c1cc(O)cc(O)c1 [Baulamycin A, baulamycin A]
Bacterial membranes
  membrane disruption (SYTOX uptake): tested positive for membrane disruption

## CC(=O)[C@H](C)C[C@@H](C)C[C@H](C)CC[C@@H](O)C[C@@H](O)[C@@H](CC(C)C)[C@@H](O)c1cc(O)cc(O)c1 [Baulamycin B, baulamycin B]
S. aureus
  MIC against S. aureus: 500 µM (≈ 233 µg/mL)
Bacterial membranes
  membrane disruption (SYTOX uptake): exception

Source: paper PMC5869691 (Organic letters, 2018)
